From ChEMBL document CHEMBL1144211, “Overcoming hERG issues for brain-penetrating cathepsin S inhibitors: 2-cyanopyrimidines. Part 2” (Bioorg Med Chem Lett, 2008)

Experiments:
Format in all cases: ADME, organism-based
[1] = Plasma concentration in Sprague-Dawley rat at 10 mg/kg, po after 1 hr; design: dose 10 mg/kg, route oral
Procedure, shortened: (§1)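 Sprague–Dawley rats received a single oral dose of 10 mg/kg. Plasma and brain concentrations (nM) were measured at 1 h and 3 h after dosing. Values are means of n = 3.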

[2] = Plasma concentration in Sprague-Dawley rat at 10 mg/kg, po after 3 hrs; design: dose 10 mg/kg, route oral; procedure, shortened: as §1
[3] = Drug level in Sprague-Dawley rat brain at 10 mg/kg, po after 1 hr; design: dose 10 mg/kg, route oral; settings: read-out: Drug uptake; procedure, shortened: as §1
[4] = Drug level in Sprague-Dawley rat brain at 10 mg/kg, po after 3 hrs; design: dose 10 mg/kg, route oral; settings: read-out: Drug uptake; procedure, shortened: as §1
[5] = Cmax in Sprague-Dawley rat at 10 mg/kg, po; design: dose 10 mg/kg, route oral; settings: in vivo
Procedure, shortened: (§2)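 PK parameters in male Sprague–Dawley rats after intravenous dosing at 1 mg/kg and after oral dosing. Parameters derived were Vdss, apparent half-life, oral Cmax and estimated bioavailability.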

[6] = Plasma clearance in Sprague-Dawley rat at 1 mg/kg, iv or 10 mg/kg, po
[7] = Half life in Sprague-Dawley rat at 1 mg/kg, iv; design: dose 1 mg/kg, route intravenous; settings: in vivo; procedure, shortened: as §2
[8] = Oral bioavailability in Sprague-Dawley rat at 10 mg/kg; settings: in vivo; procedure, shortened: as §2
[9] = AUC in Sprague-Dawley rat at 10 mg/kg, po; design: dose 10 mg/kg, route oral; settings: plasma
[10] = Volume of distribution at steady state in Sprague-Dawley rat at 1 mg/kg, iv; design: dose 1 mg/kg, route intravenous; settings: in vivo, read-out: Vdss; procedure, shortened: as §2

concentration at 1 h [1] [nM]	concentration at 3 h [2] [nM]	concentration at 1 h [3] [nM]	concentration at 3 h [4] [nM]	Cmax [5] [nM]	clearance [6] [mL/min/kg]	half-life [7] [h]	bioavailability [8] [%]	AUC [9] [µM·h]	Vd [10] [L/kg]	SMILES
346	308	124	718	461	18.3	6.7	40	8.24	9.8	CNC(=O)c1c(NCC2CCC3(CCC3)CC2)nc(C#N)nc1OCC1CCN(C)CC1
191	381	67	455	298	10	11.8	24	8.08	9.3	CNC(=O)c1c(NCC2CCC3(CCC3)CC2)nc(C#N)nc1OCC1CCN(C(C)C)CC1
283	170	692	849	907	25	1.5	14	2.5	1.2	CNC(=O)c1c(NCC2CCC3(CCC3)CC2)nc(C#N)nc1OCCO
	287		164							CNC(=O)c1c(NCC2CCC3(CCC3)CC2)nc(C#N)nc1OC1CC(C)(C)NC(C)(C)C1
169	80	27	< 13							CNC(=O)c1c(NCC2CCC3(CCC3)CC2)nc(C#N)nc1OCC1CCN(C(C)=O)CC1
28	61	< 13	< 13							CNC(=O)c1c(NCC2CCC3(CCC3)CC2)nc(C#N)nc1OCC1CCNCC1
